OX1R antag-1: OX1R (HCRTR1) antagonists, primary screen, fluorescence, CHO/OX1R cells, Fluo-8 calcium, orexin A; inhibition, % at 5 µM; hit rate 0.43% among 330,000; Orexin/Hypocretin receptor type 1 (Homo sapiens), O43613; Fluo-8 calcium fluorescence;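 active = inhibition above its plate's threshold, mean inhibition of all tested compounds on the plate plus 3 SD, cut at about 37% in these data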;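 note: 0% = orexin A challenge wells and 100% = SB-334867-A antagonist wells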
Target sequence (O43613 whole entry, looked up): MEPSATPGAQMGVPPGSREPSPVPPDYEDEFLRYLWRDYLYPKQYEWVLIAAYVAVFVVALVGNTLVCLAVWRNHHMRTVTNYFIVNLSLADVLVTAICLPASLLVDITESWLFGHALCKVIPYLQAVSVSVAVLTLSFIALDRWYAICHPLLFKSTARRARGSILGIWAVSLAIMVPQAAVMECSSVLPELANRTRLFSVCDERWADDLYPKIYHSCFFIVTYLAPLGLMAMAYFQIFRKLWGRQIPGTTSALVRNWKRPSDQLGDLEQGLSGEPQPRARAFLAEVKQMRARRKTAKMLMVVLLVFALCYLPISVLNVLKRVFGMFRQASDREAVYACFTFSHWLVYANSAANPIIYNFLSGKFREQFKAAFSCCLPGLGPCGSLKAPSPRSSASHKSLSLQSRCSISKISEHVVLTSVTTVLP
OX1R antag-2: antagonists of human orexin 1 receptor (OX1R). Orexin/Hypocretin receptor type 1 (Homo sapiens), O43613. OX1R-expressing cells, FRET antagonist read-out. inhibition, % at 6.6 µM. hit rate 1.8% among 330,000. AID 485270, 2010; in the data active = inhibition mostly above about 38%, no sharp cut-off; inactive = mostly below about 40%;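 note: 0% = agonist challenge alone and 100% = reference antagonist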
TAAR1 antag: human TAAR1 antagonists, primary screen, Fluo-8 calcium fluorescence, CHO RD-HGA16 cells. antagonist. hit rate 1.5% among 360,000. Trace amine-associated receptor 1 (Homo sapiens), Q96RJ0. AID 624466, 2012. inhibition, % at 3 µM;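 active = inhibition above a per-plate cutoff, the mean inhibition of test compounds on that plate plus 3 SD, cut at about 49% in these data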;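 note: 0% = DMSO plus EC80 beta-PEA response and 100% = DMSO alone without agonist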
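Material: CHO RD-HGA16 cells bearing hTAAR1; compound dosing: one-point dosing, 3 µM nominal final; schedule: dye loading 75 min at 37 °C, then 30 min room temperature; measured by: calcium fluorescence with Fluo-8; control set: vehicle and agonist controls; replication: n of 1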
TAAR1 agonist: human TAAR1 agonists, primary screen, Fluo-8 calcium fluorescence, CHO RD-HGA16 cells. Trace amine-associated receptor 1 (Homo sapiens), Q96RJ0. vehicle wells 0%, saturating PEA agonist 100%. activation, % at 3 µM. hit rate 0.99% among 360,000;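 active = activation above the mean activation of all test compounds in the run plus 3 SD, cut at about 38% in these data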
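Signal – calcium-sensitive Fluo-8 signal, excitation 470-495, emission 515-575 nm · System – RD-HGA16 (CHO) cells co-expressing Gα16 and hTAAR1 · Incubation – 17-24 h seeding, 75 min 37 °C dye, 30 min RT · Compound dosing – 3 µM single concentration · Repeats – no replicates (n 1)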
GPR7 antagonist: GPR7 receptor antagonists, primary screen, cell-based, fluorescence, single concentration; Neuropeptides B/W receptor type 1 (Homo sapiens), P48145; GPR7-expressing cells, fluorescence antagonist assay; inhibition, % at 4.4 µM; hit rate 1.1% among 290,000; in the data active = inhibition above about 16%, passing the limit was not always enough;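 note: cells stimulated with the agonist NPW; 0% = agonist with vehicle and 100% = vehicle without agonist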
CHO parental Ca: ATP-evoked calcium signal inhibitors, parental CHO, primary screen, counter-screen for OX1R antagonist project, cell-based, fluorescence, Fluo-8 calcium dye | hit rate 0.63% among 330,000 | inhibition, % at 5.6 µM | parental CHO-K1, ATP-induced calcium, Fluo-8 fluorescence;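 active = inhibition above that plate's mean sample inhibition plus 3 SD, cut at about 26% in these data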;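 note: 0% = ATP-challenged DMSO wells and 100% = DMSO wells without ATP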
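Test system: untransfected parental CHO cell line. Compound: one dose, 5.6 µM nominal. Detection: intracellular calcium via Fluo-8 no-wash fluorescent dye. Measure: % inhibition. Benchmarks: ATP-challenged DMSO wells low, unchallenged DMSO wells high.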
GPR7 antag cf: GPR7 receptor antagonists, confirmation, cell-based, fluorescence, single concentration; GPR7-expressing cells, calcium fluorescence antagonist mode; inhibition, % at 4.4 µM; AID 1952, 2009; shares compounds with GPR7 antagonist; hit rate 52% among 2,400; in the data active = inhibition above about 24%;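 note: stimulated with the GPR7 agonist NPW; 0% = agonist plus vehicle and 100% = vehicle alone without agonist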
MCHR1 antagonist: MCHR1 antagonists in cells, counter-screen for GPR7 antagonist project, cell-based, fluorescence, human; hit rate 62% among 2,400; shares compounds with GPR7 antagonist; MCHR1-expressing cells, fluorescence antagonist assay; AID 2148, 2009; inhibition, % at 4.4 µM; in the data active = inhibition above about 22%;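 note: 0% = vehicle with agonist and 100% = vehicle without agonist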
Active calls of the source: *. Compounds with a hit are over-represented: about 4.6% of the library has one in this group of screens.

What do the screens show for `CCOC(=O)c1ccc(NC(=S)N2CCN(C)CC2)cc1`?
OX1R antag-1: -18; OX1R antag-2: 9; TAAR1 antag: 0; TAAR1 agonist: 3; GPR7 antagonist: -13; CHO parental Ca: -8

How did O=C(c1ccccc1)N(NC(=O)C(O)(c1ccccc1)c1ccccc1)c1cccc(F)c1 do in these assays?
OX1R antag-1: -22; OX1R antag-2: 7; TAAR1 antag: 8; TAAR1 agonist: 1; GPR7 antagonist: 37*; CHO parental Ca: -7; GPR7 antag cf: 15; MCHR1 antagonist: 64*

How did COc1ccccc1-c1ccc(SCc2cccc(F)c2)nn1 do in these assays?
OX1R antag-1: -9; OX1R antag-2: 25; TAAR1 antag: 28; TAAR1 agonist: -2; GPR7 antagonist: 29*; CHO parental Ca: -8; GPR7 antag cf: 36*; MCHR1 antagonist: 56*

What do the screens show for `COc1ccc(C(CNC(=O)c2c(C)nn(Cc3ccc(C)cc3)c2Cl)N2CCOCC2)cc1` (centres undefined)?
OX1R antag-1: -20; OX1R antag-2: 15; TAAR1 antag: 20; TAAR1 agonist: 6; CHO parental Ca: -26

How did COc1ccc(CCNC(=O)c2cc(C3CC3)nc3c2cnn3C(C)C)cc1OC do in these assays?
OX1R antag-1: -32; OX1R antag-2: 6; TAAR1 antag: 9; TAAR1 agonist: 7; CHO parental Ca: -22

Results for CC1(C(=O)NS(=O)(=O)c2ccccc2)CCN1C(=O)CC1CCCCC1 (centres undefined) ?
TAAR1 antag: -6; TAAR1 agonist: 0

What do the screens show for `Cc1ccc(NC(=O)CCNC(=O)c2ccc(Br)cc2)cc1S(=O)(=O)N1CCOCC1`?
OX1R antag-1: -21; OX1R antag-2: 19; TAAR1 antag: -8; TAAR1 agonist: 1; CHO parental Ca: -24

Results for CSc1ccc2c(c1)C(N1CCN(C)CC1)Cc1ccc(F)cc1S2 (centres undefined) ?
OX1R antag-1: -8; OX1R antag-2: 6; TAAR1 antag: 0; TAAR1 agonist: 11; CHO parental Ca: 2

What do the screens show for `O=C(/C=C/c1ccccc1)NNC(=O)c1cccs1`?
OX1R antag-1: -7; OX1R antag-2: 17; TAAR1 antag: 0; TAAR1 agonist: 0; GPR7 antagonist: -3; CHO parental Ca: 3

How did COc1ccc(C(=O)N=C2SC3CS(=O)(=O)CC3N2c2ccc(N(C)C)cc2)cc1OC (centres undefined) do in these assays?
OX1R antag-1: -6; OX1R antag-2: 6; TAAR1 antag: -24; TAAR1 agonist: 6; GPR7 antagonist: -32; CHO parental Ca: 1

How did O=C(NCCc1ccco1)C(=O)NCC1OCCCN1S(=O)(=O)c1ccc(F)cc1 (centres undefined) do in these assays?
OX1R antag-1: 13; OX1R antag-2: 38; TAAR1 antag: -20; TAAR1 agonist: 4; GPR7 antagonist: 24*; CHO parental Ca: -10; GPR7 antag cf: -1; MCHR1 antagonist: 2

What do the screens show for `O=C(NC(NC(=S)Nc1c(Cl)cccc1Cl)C(Cl)(Cl)Cl)OCc1ccccc1` (centres undefined)?
OX1R antag-1: -5; OX1R antag-2: 15; TAAR1 antag: 36; TAAR1 agonist: 12; GPR7 antagonist: 27*; CHO parental Ca: -16; GPR7 antag cf: 26*; MCHR1 antagonist: 44*

Results for OC(c1ccccc1)c1nc(-c2cccc(C(F)(F)F)c2)cs1 (centres undefined) ?
TAAR1 antag: 12; TAAR1 agonist: 3

What do the screens show for `CCN(Cc1ccccc1)C(c1ccccn1)c1nnnn1C(C)(C)CC` (centres undefined)?
OX1R antag-1: 9; OX1R antag-2: 15; TAAR1 antag: -12; TAAR1 agonist: 3; GPR7 antagonist: 22*; CHO parental Ca: -12; GPR7 antag cf: 25*; MCHR1 antagonist: 56*

How did COC(=O)CN1C(c2ccccc2)=Nc2ccc(Cl)cc2C1c1ccccc1 (centres undefined) do in these assays?
OX1R antag-1: -17; OX1R antag-2: 24; TAAR1 antag: -8; TAAR1 agonist: 2; GPR7 antagonist: 28*; CHO parental Ca: -26; GPR7 antag cf: 4; MCHR1 antagonist: 23*

Results for CC(c1ccc(Cl)cc1)N(CCN(C)C)c1ccccn1 (centres undefined) ?
TAAR1 antag: -9; TAAR1 agonist: 1

How did CCc1ccc(OCC(=O)Nc2ccc3c(c2)COC3=O)cc1 do in these assays?
OX1R antag-1: 2; OX1R antag-2: 9; TAAR1 antag: -4; TAAR1 agonist: 4; GPR7 antagonist: 36*; CHO parental Ca: 10; GPR7 antag cf: 21; MCHR1 antagonist: 37*

What do the screens show for `O=C(NCc1ccccc1)c1c(Cl)nc(Cl)c(Cl)c1Cl`?
OX1R antag-1: 7; OX1R antag-2: 11; TAAR1 antag: 9; TAAR1 agonist: -3; GPR7 antagonist: 76*; CHO parental Ca: 1; GPR7 antag cf: 87*; MCHR1 antagonist: 45*

Results for Cc1cc(S(=O)(=O)Nc2ccc(C(=O)NCC(c3ccco3)N3CCCCC3)cc2)ccc1F (centres undefined) ?
OX1R antag-1: -34; OX1R antag-2: 6; TAAR1 antag: -13; TAAR1 agonist: 2; CHO parental Ca: -13

How did COc1ccc(OCC(O)Cn2c(=N)n(Cc3ccccc3)c3ccccc32)cc1 (centres undefined) do in these assays?
OX1R antag-1: -7; OX1R antag-2: 8; TAAR1 antag: -25; TAAR1 agonist: 12; GPR7 antagonist: 38*; CHO parental Ca: -12; GPR7 antag cf: 31*; MCHR1 antagonist: 57*

Results for O=C(c1cnccn1)N(Cc1cccs1)C1(C(=O)NC2CCCC2)CCCCC1 ?
OX1R antag-1: -15; OX1R antag-2: 17; TAAR1 antag: -2; TAAR1 agonist: 1; GPR7 antagonist: 26*; CHO parental Ca: -7; GPR7 antag cf: 37*; MCHR1 antagonist: 21

Results for COc1cc(OC)c(S(=O)(=O)N2CCCCC2)cc1S(=O)(=O)N1CCCCC1 ?
OX1R antag-1: -15; OX1R antag-2: 4; TAAR1 antag: 20; TAAR1 agonist: 13; GPR7 antagonist: 48*; CHO parental Ca: -9; GPR7 antag cf: 46*; MCHR1 antagonist: 21
